Data reported in ChEMBL document CHEMBL1130789, “Peptidyl human heart chymase inhibitors. 1. Synthesis and inhibitory activity of difluoromethylene ketone derivatives bearing P' binding subsites” (Bioorg Med Chem Lett, 1998).
Non-standard residues stand in square brackets, D forms with d. Residues, ends and D or L forms follow the SMILES beside them. ξ: configuration not given here. *: point of attachment. ξF = NC(Cc1ccccc1)C(=O)O; Boc = CC(C)(C)OC(=O)*; CF3 = FC(F)(F)*

What was measured:
[1] = biological target: Chymotrypsinogen A (Bos taurus, UniProt P00766); assay: Compound was evaluated for inhibitory activity against Chymotrypsinogen
How it was run: (§1)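 Synthetic chromogenic substrate at 2.5 mM final in 20 mM Tris-HCl pH 7.5 with 2 M KCl. Five inhibitor concentrations were tested, with 10% DMSO in water as the control. The enzyme was added last. A405 minus A650 was read after 2 h at 37 °C. Residual activity was fitted by Easson–Stedman, and Ki = Ki'×Km/(Km+[S]). Mean ± SEM, n = 3 (some n = 2).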

[2] = biological target: T1, Chymase (Homo sapiens, UniProt P23946); assay: Compound was evaluated for inhibitory activity against human heart chymase (HHC); how it was run: as §1
T1 sequence (P23946 whole entry): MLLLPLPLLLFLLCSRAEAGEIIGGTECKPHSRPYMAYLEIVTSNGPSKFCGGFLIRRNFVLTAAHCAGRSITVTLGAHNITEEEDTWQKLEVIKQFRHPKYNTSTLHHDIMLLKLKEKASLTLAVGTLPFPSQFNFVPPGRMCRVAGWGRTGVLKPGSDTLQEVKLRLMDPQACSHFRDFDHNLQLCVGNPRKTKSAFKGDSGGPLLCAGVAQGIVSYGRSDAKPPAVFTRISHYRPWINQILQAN

[3] = species: Bos taurus; assay: Selectivity ratio of Bovine chymotrypsin (BCT - Ki) to human heart chymase (HHC - Ki)

Row | Compound | Ki [1] [nM] | Ki [2] [nM] | Ratio [3]
1 | CC(C)[C@H](NC(=O)OC(C)(C)C)C(=O)N1CCC[C@H]1C(=O)NC(Cc1ccccc1)C(=O)C(F)(F)C(=O)N(C)Cc1ccccc1 (stereo not given in full) | 7550 | 70.1 | 108
2 | CC(=O)N[C@H](C(=O)N1CCC[C@H]1C(=O)NC(Cc1ccccc1)C(=O)C(F)(F)C(=O)Nc1cccc(C(=O)O)c1)C(C)C (stereo not given in full) | 11 | 7.1 | 2
3 | CC(C)[C@H](NS(C)(=O)=O)C(=O)N1CCC[C@H]1C(=O)NC(Cc1ccccc1)C(=O)C(F)(F)C(=O)Nc1cccc(C(=O)O)c1 (stereo not given in full) | 207 | 16.5 | 13
4 | CC(C)[C@H](NC(=O)OC(C)(C)C)C(=O)N1CCC[C@H]1C(=O)NC(Cc1ccccc1)C(=O)C(F)(F)C(=O)N1CCCC1C(=O)O (stereo not given in full) | > 100000 | 493 | > 203
5 | CC(C)[C@H](NC(=O)OC(C)(C)C)C(=O)N1CCC[C@H]1C(=O)NC(Cc1ccccc1)C(=O)C(F)(F)C(=O)NC(C(=O)O)c1ccccc1 (stereo not given in full) | > 100000 | 1040 | > 96
6 | CC(C)[C@H](NC(=O)OC(C)(C)C)C(=O)N1CCC[C@H]1C(=O)NC(Cc1ccccc1)C(=O)C(F)(F)C(=O)NC(Cc1ccccc1)C(=O)O (stereo not given in full) | 1700 | 30.1 | 57
7 | CC(C)[C@H](NC(=O)OC(C)(C)C)C(=O)N1CCC[C@H]1C(=O)NC(Cc1ccccc1)C(=O)C(F)(F)C(=O)Nc1ccccc1C(=O)O (stereo not given in full) | > 100000 | 3620 | > 28
8 | CC(C)[C@H](NC(=O)OC(C)(C)C)C(=O)N1CCC[C@H]1C(=O)NC(Cc1ccccc1)C(=O)C(F)(F)C(=O)NCCc1ccccc1 (stereo not given in full) | 2040 | 18.3 | 111
9 | CC(C)[C@H](NC(=O)OC(C)(C)C)C(=O)N1CCC[C@H]1C(=O)NC(Cc1ccccc1)C(=O)C(F)(F)C(=O)N[C@@H](Cc1ccccc1)C(=O)O (stereo not given in full) | 77400 | 513 | 151
10 | CC(C)[C@H](NC(=O)OC(C)(C)C)C(=O)N1CCC[C@H]1C(=O)NC(Cc1ccccc1)C(=O)C(F)(F)C(=O)Nc1ccccc1 (stereo not given in full) | 70 | 16.3 | 4
11 | CC(C)[C@H](NC(=O)CCc1ccccc1)C(=O)N1CCC[C@H]1C(=O)NC(Cc1ccccc1)C(=O)C(F)(F)C(=O)Nc1cccc(C(=O)O)c1 (stereo not given in full) | 19 | 1.3 | 15
12 | CC(C)[C@H](NC(=O)c1ccccc1)C(=O)N1CCC[C@H]1C(=O)NC(Cc1ccccc1)C(=O)C(F)(F)C(=O)Nc1cccc(C(=O)O)c1 (stereo not given in full) | 275 | 3.1 | 88
13 | CC(C)[C@H](NS(=O)(=O)c1ccccc1)C(=O)N1CCC[C@H]1C(=O)NC(Cc1ccccc1)C(=O)C(F)(F)C(=O)Nc1cccc(C(=O)O)c1 (stereo not given in full) | 554 | 6.3 | 88

More lines, now with the values ahead:

Row | Ki [1] [nM] | Ki [2] [nM] | Ratio [3] | Compound
14 | 113 | 55.8 | 2 | CC(C)[C@H](NC(=O)OC(C)(C)C)C(=O)N1CCC[C@H]1C(=O)NC(Cc1ccccc1)C(=O)C(F)(F)F (stereo partly drawn) (Boc-Val-Pro-[ξF]-CF3)
15 | 172 | 7.4 |  | CC(C)[C@H](NC(=O)OC(C)(C)C)C(=O)N1CCC[C@H]1C(=O)NC(Cc1ccccc1)C(=O)C(F)(F)C(=O)NCc1ccccc1 (mixture of isomers; form 1) [listing 1 of 2 here]
16 | 364 | 5.6 |  | CC(C)[C@H](NC(=O)OC(C)(C)C)C(=O)N1CCC[C@H]1C(=O)NC(Cc1ccccc1)C(=O)C(F)(F)C(=O)Nc1cccc(C(=O)O)c1 (stereo not given in full)
17 | 4430 | 24 | 185 | CC(C)[C@H](NC(=O)OC(C)(C)C)C(=O)N1CCC[C@H]1C(=O)NC(Cc1ccccc1)C(=O)C(F)(F)C(=O)NCCCC(=O)O (stereo not given in full)
18 | 2510 | 6.5 | 387 | COC(=O)CNC(=O)C(F)(F)C(=O)C(Cc1ccccc1)NC(=O)[C@@H]1CCCN1C(=O)[C@@H](NC(=O)OC(C)(C)C)C(C)C (stereo not given in full)
19 | 2620 | 13.1 | 200 | CC(C)[C@H](NC(=O)OC(C)(C)C)C(=O)N1CCC[C@H]1C(=O)NC(Cc1ccccc1)C(=O)C(F)(F)C(=O)NCC(=O)O (stereo not given in full)
20 | 200 | 6.8 | 29 | CC(C)[C@H](NC(=O)OC(C)(C)C)C(=O)N1CCC[C@H]1C(=O)NC(Cc1ccccc1)C(=O)C(F)(F)C(=O)Nc1ccc(C(=O)O)cc1 (stereo not given in full)
21 | > 100000 | 1010 | > 99 | CC(C)[C@H](NC(=O)OC(C)(C)C)C(=O)N1CCC[C@H]1C(=O)NC(Cc1ccccc1)C(=O)C(F)(F)C(=O)NC(CCC(=O)O)C(=O)O (stereo not given in full)
22 | > 100000 | 1550 | > 65 | CC(C)[C@H](NC(=O)OC(C)(C)C)C(=O)N1CCC[C@H]1C(=O)NC(Cc1ccccc1)C(=O)C(F)(F)C(=O)NC(CC(=O)O)C(=O)O (stereo not given in full)
23 | 54900 | 65.6 | 837 | CC(NC(=O)C(F)(F)C(=O)C(Cc1ccccc1)NC(=O)[C@@H]1CCCN1C(=O)[C@@H](NC(=O)OC(C)(C)C)C(C)C)C(=O)O (stereo not given in full)
24 |  |  | 23 | CC(C)[C@H](NC(=O)OC(C)(C)C)C(=O)N1CCC[C@H]1C(=O)NC(Cc1ccccc1)C(=O)C(F)(F)C(=O)NCc1ccccc1 (mixture of isomers; form 1) [listing 2 of 2 here]
25 | 1070 | 28.7 | 37 | CNC(=O)C(F)(F)C(=O)C(Cc1ccccc1)NC(=O)[C@@H]1CCCN1C(=O)[C@@H](NC(=O)OC(C)(C)C)C(C)C (stereo not given in full)
26 | 11900 | 92.4 |  | CC(C)[C@H](NC(=O)OC(C)(C)C)C(=O)N1CCC[C@H]1C(=O)NC(Cc1ccccc1)C(=O)C(F)(F)C(=O)NCc1ccccc1 (mixture of isomers; form 2) [listing 1 of 2 here]
27 | 316 | 12.5 | 25 | CC(C)[C@H](NC(=O)OC(C)(C)C)C(=O)N1CCC[C@H]1C(=O)NC(Cc1ccccc1)C(=O)C(F)(F)C(=O)NCC(=O)OCc1ccccc1 (stereo not given in full)
28 |  |  | 129 | CC(C)[C@H](NC(=O)OC(C)(C)C)C(=O)N1CCC[C@H]1C(=O)NC(Cc1ccccc1)C(=O)C(F)(F)C(=O)NCc1ccccc1 (mixture of isomers; form 2) [listing 2 of 2 here]
29 | 2300 | 36.4 | 63 | CC(C)[C@H](NC(=O)OC(C)(C)C)C(=O)N1CCC[C@H]1C(=O)NC(Cc1ccccc1)C(=O)C(F)(F)C(=O)NCCC(=O)O (stereo not given in full)
